For one test, the system named is ARPE-19. The test is described as follows: Inhibition of intracellular A2E photooxidation in human ARPE19 cells at 20 uM after 18 days. It counts as functional, cell-based. In a few lines: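 ARPE-19 cells (lacking endogenous A2E) grown to confluence for 5 days, then fed 10 µM synthetic A2E for 18 days in medium with 10% FBS. Antioxidant at 20 µM present on days 10–18. Cells washed in DPBS and irradiated at 430 nm (2.8 mW/cm2) for 10 min. Trypsinised, counted, dried, methanol-extracted. A2E quantified by reversed-phase HPLC; loss versus unirradiated cells gave percent photooxidation.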

The nature of test [1]: Inhibition of A2E photooxidation at 100 uM after 5 mins by reversed-phase HPLC analysis. Type of test: functional. The gist of the method:
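Cell-free assay: A2E (200 µM DMSO stock) added to DPBS, antioxidant from DMSO solution added to 100 µM final. Irradiated at 430 nm (2.8 mW/cm2) for 5 min. Samples diluted with EtOH and analysed by reversed-phase HPLC under dim red light. Percent photooxidation taken as A2E loss relative to unirradiated samples.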

Each structure is given as a SMILES string. Active and inactive are the calls of the source. The rule behind the calls is not given here.

Take `O=c1c(O)c(-c2ccc(O)c(O)c2)oc2c(CN3CCN(Cc4c(O)cc(O)c5c(=O)c(O)c(-c6ccc(O)c(O)c6)oc45)CC3)c(O)cc(O)c12`: the inhibition entry (with ARPE-19; in test [1]) was “Active” each time.

Consider `O=c1c(O)c(-c2ccc(O)c(O)c2)oc2cc(O)cc(O)c12`, for which the inhibition entry (in the test on ARPE-19; in test [1]) was “Active” throughout.

Take `O=c1c(O)c(-c2ccc(O)c(O)c2)oc2c(CN3CCc4cc(O)c(O)cc4C3)c(O)cc(O)c12`: the inhibition entry (in the test with ARPE-19; in test [1]) was “Active” in each case.

With `CN(CCN(C)Cc1c(O)cc(O)c2c(=O)c(O)c(-c3ccc(O)c(O)c3)oc12)Cc1c(O)cc(O)c2c(=O)c(O)c(-c3ccc(O)c(O)c3)oc12`, the inhibition result (with ARPE-19; in test [1]) was “Active” in each case.

For the compound `O=c1c(O)c(-c2ccc(O)c(O)c2)oc2c(CN3CCOCC3)c(O)cc(O)c12`, the inhibition entry (in the test with ARPE-19; in test [1]) was “Active” each time.

These data come from ChEMBL document CHEMBL2331545, “Synthesis of antioxidants for prevention of age-related macular degeneration” (J Nat Prod, 2013).
